Measurements as given in ChEMBL document CHEMBL1155730, “Taxane diterpenoids from the stem bark of Taxus mairei” (J Nat Prod, 2001).
Values after ≈ are worked out from the molar mass of the structure shown. Starred links: 1 amine or outer side, 2 acyl side, 3 side chain; linkers in the order of their positions; H or OH if unused. Positions of bridges follow the written chain, without caps; N, C: chain ends. Non-standard residues stand in square brackets, D forms with d. Residues, ends and D or L forms follow the SMILES beside them. Chains are numbered I, II in the order given. Actinocin(1to9) = Cc1c2oc3c(C)ccc(C(=O)[*:2])c3nc-2c(C(=O)[*:1])c(N)c1=O; NMeV = CN[C@H](C(=O)O)C(C)C; Sar = CNCC(=O)O

Tests used:
KB = assay: Cytotoxicity against human KB cells after 72 hrs by methylene blue assay; assay type: functional, cell-based
Outline: (§1)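 Cells grown in RPMI-1640 at 37 °C under 5% CO2, seeded at 2880 cells/well and left 3 h before adding samples. Samples prepared at 1, 10, 40 and 100 μg/mL, then 3 days at 37 °C. Cells fixed in 10% formal saline, stained with 1% methylene blue in 0.01 M borate buffer, washed, and dye eluted with ethanol/0.1 M HCl (1:1). A650 read. IC50 is 50% absorbance reduction vs untreated cells.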

[1] = Cytotoxicity against human HepA cells after 72 hrs by methylene blue assay; assay type: functional, cell-based; outline: as §1

Compound | IC50 (KB) [µg/mL] | IC50 [1] [µg/mL]
CC(=O)O[C@@H]1C2=C(C)[C@@H](OC(=O)c3ccccc3)C[C@@]2(C(C)(C)O)[C@@H](O)[C@@H]2[C@]3(OC(C)=O)CO[C@@H]3C[C@H](OC(C)=O)[C@@]2(C)[C@H]1OC(=O)c1ccccc1 | > 20 | > 20
CC(=O)OC[C@H]1[C@H]2[C@H](O)[C@]3(C(C)(C)O)C[C@H](OC(C)=O)C(C)=C3[C@@H](OC(C)=O)[C@H](OC(C)=O)[C@]2(C)[C@@H](OC(C)=O)C[C@@H]1OC(C)=O | > 20 | 2.7 (≈ 4.12 µM)
Cc1c2oc3c(C)ccc(C(=O)N[C@@H]4C(=O)N[C@H](C(C)C)C(=O)N5CCC[C@H]5C(=O)N(C)CC(=O)N(C)[C@@H](C(C)C)C(=O)O[C@@H]4C)c3nc-2c(C(=O)N[C@@H]2C(=O)N[C@H](C(C)C)C(=O)N3CCC[C@H]3C(=O)N(C)CC(=O)N(C)[C@@H](C(C)C)C(=O)O[C@@H]2C)c(N)c1=O [DACTINOMYCIN] (I: T[dV]P[Sar][NMeV] / II: T[dV]P[Sar][NMeV]; ester I:1-I:C, II:1-II:C; linker I:N-II:N via Actinocin(1to9)) |  | 0.01 (≈ 0.00797 µM)
CO[C@@]12[C@H](COC(N)=O)C3=C(C(=O)C(C)=C(N)C3=O)N1C[C@@H]1N[C@@H]12 [MITOMYCIN] |  | 0.01 (≈ 0.0299 µM)
CC(=O)O[C@H]1C(=O)[C@@]2(C)[C@H]([C@H](OC(=O)c3ccccc3)[C@]3(O)C[C@H](OC(=O)[C@H](O)[C@@H](NC(=O)c4ccccc4)c4ccccc4)C(C)=C1C3(C)C)[C@]1(OC(C)=O)CO[C@@H]1C[C@@H]2O [PACLITAXEL] | < 0.1 | < 0.1
CC(=O)OC[C@H]1[C@H]2[C@H](O)[C@]3(C(C)(C)O)C[C@H](OC(C)=O)C(C)=C3[C@@H](O)[C@H](OC(C)=O)[C@]2(C)[C@@H](OC(C)=O)C[C@@H]1OC(C)=O [TAXUMAIRO U] | 10.3 (≈ 16.8 µM) | 0.3 (≈ 0.49 µM)
CC(=O)OC[C@H]1[C@H]2[C@H](O)[C@]3(C(C)(C)O)C[C@H](O)C(C)=C3[C@@H](O)[C@H](OC(C)=O)[C@]2(C)[C@@H](OC(C)=O)C[C@@H]1OC(C)=O [TAXUMAIROL V] | 3.9 (≈ 6.83 µM) | 1.6 (≈ 2.8 µM)
CC(=O)O[C@@H]1C2=C(C)[C@@H](O)C[C@@]2(C(C)(C)O)[C@@H](OC(C)=O)[C@@H]2[C@]3(OC(C)=O)CO[C@@H]3C[C@H](OC(C)=O)[C@@]2(C)[C@H]1O [TAXUMAIROL W] | > 20 | 7 (≈ 12.3 µM)
